Measured values gathered from unrelated publications.
Sample: plasma

| Compound | test system | conditions | bioavailability |
| --- | --- | --- | --- |
| CC(C)c1cnn2c(NCc3ccccc3)cc(NC[C@H]3CCNC[C@@H]3O)nc12 | male CD-1 mouse | oral, 10 mg/kg | 30% |
| c1ccc2[nH]c(CNc3nc(N4CCOCC4)nc4c3ncn4-c3ccsc3)nc2c1 | mouse | intravenous, 1 mg/kg | 0% |
| N[C@@H](CSSC[C@H](N)C(=O)O)C(=O)O | Kunming mouse | oral, 50 mg/kg | 15.1% |
| Nc1ncc(-c2ccncc2)nc1Nc1ccc2[nH]ccc2c1 | male C57BL/6 mouse | oral, 30 mg/kg | 89% |
| CCc1ccc(Cc2cc([C@@H]3O[C@H](CO)[C@@H](O)[C@H](O)[C@H]3O)cc3c2CCC3)cc1 | male C57BL/6 mouse | oral, 3 mg/kg | > 100% |
| N#C[C@@]1(c2ccc3c(N)ncnn23)O[C@H](CO)[C@@H](O)[C@H]1O | male CD-1 mouse | oral, 10 mg/kg | 57% |
| COc1cc(N2CCN(C)CC2)ccc1Nc1ncc2c(n1)N(C)c1ccccc1C(=O)N2CC(F)(F)F | male Swiss mouse | oral, 10 mg/kg | 81% |
| CCOc1ccc(Cc2cc([C@@H]3O[C@H](CO)[C@@H](O)[C@H](O)[C@H]3O)ccc2Cl)cc1 | male C57BL/6 mouse | oral, 1 mg/kg | 67% |
| CC(C)(Nc1nc(-c2ccccn2)nc2ccccc12)c1ccccn1 | female BALB/c mouse | oral, 50 mg/kg | 102% |
| Cc1c(C(=O)Nc2ccc(F)c(Cl)c2)sc(N)c1C(N)=O | male CD-1 mouse | oral, 10 mg/kg | 46% |
| CCc1cc(OC)c2nccc(N3CCc4c(cc(Cn5ccnc5)cc4-c4cn(C)nc4C(F)(F)F)C3=O)c2c1 | male CD-1 mouse | oral, 50 mg/kg | 194% |
| COc1nc(-c2cc(C)c(N[C@@H](C)c3ccc(F)cc3)nn2)ccc1-n1cnc(C)c1 | male CD-1 mouse | oral, 5 mg/kg, single dose | 63.1% |
| CCc1cc(C(=O)NC)c2nccc(N3CCc4c(cc(Cn5ccnc5)cc4-c4cn(C)nc4C(F)(F)F)C3=O)c2c1 | male CD-1 mouse | oral, 50 mg/kg | 175% |
| CC[C@H](C)[C@@H]1NC(=O)[C@@](C)(NC(=O)[C@H](CCCNC(=N)N)NC(=O)[C@H](CC(C)C)NC(=O)[C@@H](NC(=O)[C@H](CCC(N)=O)NC(=O)[C@H](CC(C)C)NC(C)=O)[C@@H](C)O)CCCC=CCCC[C@@](C)(C(=O)N[C@@H](CC(C)C)C(=O)N[C@@H](Cc2ccc3ccccc3c2)C(N)=O)NC(=O)[C@H](CCCNC(=N)N)NC(=O)[C@H](CCC(N)=O)NC1=O | male BALB/c mouse | intraperitoneal, 5 mg/kg | 81.1% |
| COc1ccc2nccc(N3CCc4c(cc(Cn5ccnc5)cc4-c4cn(C)nc4C(F)(F)F)C3=O)c2c1 | male CD-1 mouse | oral, 50 mg/kg | 110% |
| O=C(CC1Cc2ccccc2C1)N[C@H](CN1CCCC1)[C@H](O)c1ccc(OC(F)(F)F)cc1 | CD-1 mouse | oral, 10 mg/kg | 34% |
| Cc1nc2ccccc2n1Cc1ccc(C(=O)NO)cc1F | male CD-1 mouse | oral, 30 mg/kg | ~21% |
| CCCCCCCC(=O)N[C@H](CN1CCCC1)[C@H](O)c1ccc2c(c1)OCCO2 | CD-1 mouse | oral, 10 mg/kg | < 1% |
| O=C1Nc2cc(F)cc(F)c2C(=O)CCc2ccccc21 | male Swiss mouse | oral | ~20% |
| CSc1cc(Oc2ccnc3[nH]c(=O)cnc23)ccc1NC(=O)Nc1cc(C(C)(C)C)nn1-c1ccccc1 | BALB/c mouse | oral, 10 mg/kg | 58% |
| N#Cc1ccc(/C=C/c2nc3ccccc3c(=O)n2-c2cccc(C(=O)O)c2)cc1 | mouse | oral, 10 mg/kg, single dose | 50% |
| CCN1CCN(Cc2cc(NC(=O)c3ccc(C)c(-c4ccc5nc(NC(=O)C6CC6)cn5n4)c3)cc(C(F)(F)F)c2)CC1 | Swiss mouse | oral, 10 mg/kg | 4% |
| Cc1ccc2cncc(N3CCc4c(cc(Cn5ccnc5)cc4-c4cn(C)nc4C(F)(F)F)C3=O)c2c1 | male CD-1 mouse | oral, 10 mg/kg | 35% |
| CCN1CC(=O)NC(CC(C)C)C(=O)N(C)C(C)C(=O)NC(CC(C)C)C(=O)N2CCCC2C(=O)N(CC2CCOCC2)CC(=O)NC(CC(C)C)C(=O)N(C)C(C)C(=O)NC(C)C(=O)N2CCCC2C1=O (centres unmarked) | mouse | oral, 200 mg/kg | 50% |
| C=CC(=O)N1CC2CC(n3nc(-c4ccc(C(=O)Nc5ccccn5)cc4)c4c(N)ncnc43)CC2C1 (centres unmarked) | male BALB/c mouse | oral, 3 mg/kg | 47% |
| COc1cc(OC)c2nccc(N3CCc4c(cc(Cn5ccnc5)cc4-c4cn(C)nc4C(F)(F)F)C3=O)c2c1 | male CD-1 mouse | oral, 50 mg/kg | 452% |
